T cruzi growth-1 = T. cruzi intracellular proliferation inhibitors, primary screen, cell-based, beta-gal Tulahuen parasites, NIH3T3 host, luminescence; T. cruzi beta-gal in NIH3T3, GalScreen luminescence, 90 h; 5.9% of 77,000 active; inhibition, % at 8.34 µM; AID 624255, 2012;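 active = mean inhibition above about 93%, with at least 55% of replicates each passing it, limit read from the data, passing the limit was not always enough; inconclusive = only one of those two conditions holds; inactive = neither condition holds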
GASC1 inh = inhibitors of GASC-1 (KDM4C) histone demethylase, primary screen, biochemical, single concentration HTS | GST-KDM4C 2-372, H3K9me3 peptide, LANCE TR-FRET | AID 720574, 2013 | 0.15% of 96,000 active | Lysine-specific demethylase 4C (Homo sapiens), Q9H3R0 | inhibition, % at 12.5 µM;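 active = mean replicate inhibition above about 25%, with at least 55% of replicates also reaching it, limit read from the data, passing the limit was not always enough; inconclusive = only one of those two conditions met; inactive = neither condition met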
Target sequence (Q9H3R0 2-372 limits assumed): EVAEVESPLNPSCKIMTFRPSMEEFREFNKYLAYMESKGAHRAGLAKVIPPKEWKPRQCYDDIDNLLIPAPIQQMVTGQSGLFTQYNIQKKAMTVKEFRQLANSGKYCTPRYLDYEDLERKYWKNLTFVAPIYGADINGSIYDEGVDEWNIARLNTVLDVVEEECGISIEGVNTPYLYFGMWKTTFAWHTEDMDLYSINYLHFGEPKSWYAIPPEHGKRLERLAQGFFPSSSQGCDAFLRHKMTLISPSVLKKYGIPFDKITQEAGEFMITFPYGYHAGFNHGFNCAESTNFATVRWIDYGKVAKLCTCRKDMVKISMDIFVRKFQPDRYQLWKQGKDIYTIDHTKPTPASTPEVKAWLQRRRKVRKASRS
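material = GST-tagged GASC-1 (JMJD2C) catalytic fragment, aa 2-372 | amount = enzyme final amount 10 nM | medium = HEPES buffer, pH 7.5, plus ascorbate | also added = H3K9me3 peptide substrate, Fe(II), 2-oxoglutarate | dosing = single dose | times = 30 min demethylation and 1 h detection at room temperature | detection = LANCE TR-FRET | read-out basis = Fall in 671/618 emission ratio as inhibition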
Pf Dd2 growth = P. falciparum Dd2 growth inhibitors, primary screen, SYBR Green fluorescence, single dose replicates; 72 h; stronger effect = lower value; activity change, % at 10 µM; 2.3% of 94,000 active; AID 1159554, 2015; in the data active = activity change below about -80%; inconclusive = no clear call, values can overlap the other calls
IDH1 mut inh = inhibitors of IDH1 R132H reductase, primary screen, biochemical, plate reader, single point; Isocitrate dehydrogenase [NADP] cytoplasmic (Homo sapiens), O75874; diaphorase/resazurin fluorescence, 60 min; inhibition, % at 10 µM; 0.18% of 70,000 active; in the data active = inhibition above about 34%; inconclusive = no clear call, values can overlap the other calls; inactive = below about 11%;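 also: 0% = DMSO and 100% = no enzyme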
T cruzi growth-2 = T. cruzi intracellular proliferation inhibitors, confirmation, cell-based, NIH3T3 host, beta-gal parasite, luminescence, cherry-pick | shares compounds with T cruzi growth-1 | T. cruzi beta-gal in NIH3T3, GalScreen luminescence, 90 h | inhibition, % at 8.35 µM | 72% of 5,600 active | AID 651739, 2012;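 active = mean replicate inhibition above about 95% and at least 55% of replicates individually reaching it, limit read from the data; inconclusive = only one of the two criteria is met; inactive = neither criterion is met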
T cruzi growth-3 = inhibitors of intracellular T. cruzi replication, confirmation, NIH3T3 host cells, beta-gal parasites, cherry-pick, set 2. 21% of 5,600 active. AID 651740, 2012. T. cruzi beta-gal in NIH3T3, GalScreen luminescence, 90 h. shares compounds with T cruzi growth-1. inhibition, % at 2.09 µM;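 active = mean inhibition above about 95%, with at least 55% of replicates also reaching it, limit read from the data; inconclusive = meets just one of the two conditions; inactive = meets neither condition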;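 also: plate controls were neutral control median for no effect and positive control median for full effect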
3T3 cytotox = cytotoxicity in mouse NIH/3T3 fibroblasts, confirmation, cytotoxicity control for T. cruzi proliferation inhibitor project, cell-based, cherry-pick, single point; shares compounds with T cruzi growth-1; NIH/3T3 viability, CellTiter-Glo ATP luminescence, 90 h; cytotoxicity (signal decrease), % at 8.35 µM; 14% of 5,600 active;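 active = mean signal decrease across replicates above about 35% based on untreated-well scatter, with enough replicates individually passing, limit read from the data; inconclusive = no rule stated though some were filed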;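 also: 0% = median of neutral control wells and 100% = median of positive control wells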
3T3 cytotox 2 = NIH/3T3 fibroblast cytotoxicity, confirmation, cytotoxicity control, cell-based, cherry-pick, single point, set 2 | NIH/3T3 viability, CellTiter-Glo ATP luminescence, 90 h | inhibition, % at 24.9 µM | 56% of 5,600 active | shares compounds with T cruzi growth-1 | AID 651744, 2012;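 active = mean loss of cell viability signal at or above a set limit, and enough replicates individually reaching it; inconclusive = meets only the mean limit or only the replicate share; inactive = meets neither condition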;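 also: 0% = median of neutral control wells and 100% = median of positive control wells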
Starred values were filed as active, the others as inactive; u = inconclusive; x = no result shown. An excerpt weighted towards active compounds, which were near 5.9% of everything screened.

SMILES	T cruzi growth-1	GASC1 inh	Pf Dd2 growth	IDH1 mut inh	T cruzi growth-2	T cruzi growth-3	3T3 cytotox	3T3 cytotox 2
COc1ccc(-c2ccc([C@H]3[C@@H](CO)N4CCCCN(CC5CCOCC5)C[C@@H]34)cc2)cc1	99*	0	0	x	u	27	u	78*
CC(C)C#Cc1ccc2c(c1)O[C@@H](CN(C)C(=O)c1ccccc1)[C@@H](C)CN([C@H](C)CO)S2(=O)=O	69	0	-52	0	x	x	x	x
Cc1c(OCC(=O)Nc2ccc3c(c2)OCCO3)ccc2c1oc(=O)c1ccccc12	x	x	x	0	x	x	x	x
O=[N+]([O-])c1cccc(NC(=S)NCc2cn(-c3ccccc3)nc2-c2ccccc2)c1	x	x	x	0	x	x	x	x
C[C@@H]1CN([C@@H](C)CO)C(=O)c2cc(NC(=O)C3CCCCC3)ccc2O[C@@H](C)CCCCO[C@H]1CN(C)Cc1ccccc1	109*	0	-63	x	108*	85	-18	45*
C[C@H](CO)N1C[C@H](C)[C@H](CN(C)C(=O)C2CCCCC2)OCCCC[C@H](C)Oc2ccc(NS(=O)(=O)c3cccs3)cc2C1=O	115*	-2	-47	-1	82	45	7	10
C[C@@H]1CN([C@@H](C)CO)C(=O)c2cc(C#CC3CCCCC3)cnc2O[C@H]1CN(C)S(=O)(=O)c1ccc(F)cc1	101*	12	-39	8	105*	98*	21	99*
COc1ccccc1C#Cc1ccc([C@@H]2[C@H](C#N)N(C(=O)C3CCCC3)[C@H]2CO)cc1	x	-5	-79	x	x	x	x	x
COc1ccc(C#Cc2ccc3c(c2)O[C@@H](CN(C)C(=O)NC2CCCCC2)[C@H](C)CN([C@@H](C)CO)S3(=O)=O)cc1	u	-4	-67	0	100*	99*	-30	-3
O=C(CCCN1C(=O)c2ccccc2C1=O)Nc1ccc(Cl)cc1	x	x	x	0	x	x	x	x
Cc1sc2nc(SCc3nc4ccccc4[nH]3)n(-c3ccccc3)c(=O)c2c1C	x	x	x	0	x	x	x	x
CCc1c(C)nc(SCC(=O)Nc2ccc(Cl)cc2)[nH]c1=O	x	x	x	0	x	x	x	x
C[C@@H]1CN([C@@H](C)CO)S(=O)(=O)c2ccc(/C=C/c3ccccc3)cc2O[C@H]1CN(C)C(=O)Nc1cccc(F)c1	127*	0	-50	-3	95*	97*	49*	80*
CN1c2ccc(-c3ccccc3F)cc2[C@@H]2[C@@H](CCN2C(=O)c2ccccn2)[C@H]1CO	116*	1	-54	x	106*	55	-1	24
CC(C)C#Cc1ccc2c(c1)O[C@@H](CN(C)C(=O)c1cccc(F)c1)[C@H](C)CN([C@H](C)CO)S2(=O)=O	103*	-3	-70	0	103*	38	56*	63*
CS(=O)(=O)N(CC(=O)NC1CCCCC1)c1ccc2c3c(cccc13)CC2	x	x	x	0	x	x	x	x
C[C@@H]1CN([C@H](C)CO)S(=O)(=O)c2ccc(-c3ccccc3)cc2O[C@H]1CN(C)S(=O)(=O)c1ccccc1F	112*	0	-66	0	u	89	64*	37*
Cc1cccc(-n2c(SCC(=O)Nc3ccccc3)nnc2-c2ccccc2)c1	x	x	x	-1	x	x	x	x
CCOC(=O)c1ccc(NC(=O)CSc2nc3sc4c(c3c(=O)[nH]2)CCC4)cc1	x	x	x	3	x	x	x	x
C[C@@H]1CN([C@@H](C)CO)S(=O)(=O)c2ccc(-c3cccc(F)c3)cc2O[C@@H]1CN(C)S(=O)(=O)c1ccc(F)cc1	120	0	1	x	x	x	x	x
CCOc1ccc(NC(=O)Cn2cnc3scc(-c4ccc5ccccc5c4)c3c2=O)cc1	x	x	x	0	x	x	x	x
CCN1[C@@H]2Cn3c(ccc(C4=CCCCC4)c3=O)[C@H]1[C@@H](C(=O)NCCc1ccncc1)[C@@H]2CO	99*	1	0	x	-20	0	-27	-27
CC=Cc1ccc2n(c1=O)C[C@@H]1[C@@H](CO)[C@H](C(=O)Nc3ccc(-c4ccccc4)cc3)N(CCC)[C@H]21 (mixture of isomers)	103*	-1	-38	x	100*	68	7	106*
O=C(C[C@H]1C=C[C@@H](NC(=O)C2CC2)[C@@H](CO)O1)Nc1nccs1	121*	1	-18	0	78	11	-15	-1
CCCNC(=O)[C@@H]1[C@@H](CO)[C@@H]2Cn3c(ccc(-c4cccc(F)c4)c3=O)[C@H]1N2C(=O)c1ccccn1	103*	0	12	x	u	27	-20	-1
SMILES	T cruzi growth-1	GASC1 inh	Pf Dd2 growth	IDH1 mut inh	T cruzi growth-2	T cruzi growth-3	3T3 cytotox	3T3 cytotox 2
Cc1ccc(S(=O)(=O)Nc2ccc3c(c2)C(=O)N([C@H](C)CO)C[C@@H](C)[C@H](CN(C)C(=O)Nc2ccc(C(F)(F)F)cc2)OCCCC[C@@H](C)O3)cc1	77	-1	-31	-2	x	x	x	x
CCCC#Cc1ccc([C@H]2[C@@H](CO)N3CCCCN(C(=O)c4ccc5c(c4)OCO5)C[C@H]23)cc1	117*	0	-39	x	104*	79	51*	103*
CCCNC(=O)[C@H]1[C@H](CO)[C@H]2Cn3c(ccc(-c4cccc(F)c4)c3=O)[C@@H]1N2C(C)=O	40	0	8	x	x	x	x	x
O=C(c1ccc(F)cc1)N1CCCCN2[C@H](C1)[C@H](c1ccc(-c3ccc(F)cc3)cc1)[C@@H]2CO	93	x	-6	x	x	x	x	x
O=S(=O)(c1ccccc1F)N1CCCCN2[C@H](C1)[C@H](c1ccc(-c3cccnc3)cc1)[C@@H]2CO	100*	0	24	x	98*	19	16	12
C[C@@H]1CCCCO[C@H](CN(C)S(=O)(=O)c2ccc(Cl)cc2)[C@H](C)CN([C@@H](C)CO)C(=O)c2cc(NC(=O)Nc3ccc4c(c3)OCO4)ccc2O1	100*	0	-85*	x	105*	113*	-3	11

Bioassay records: PubChem, Broad Institute
